{"source": "ChEMBL document CHEMBL3865805", "about": "“Discovery and antiplatelet activity of a selective PI3Kβ inhibitor (MIPS-9922)” (Eur J Med Chem, 2016)", "key": {"Mus musculus [1]": {"test_system": "Mus musculus", "assay": "Toxicity in C57BL/6 mouse model of electrolytic injury induced occlusive thrombus formation assessed as increase in tail bleeding time at 2.5 mg/kg, iv bolus administration", "format": "organism-based", "details": "in vivo", "outline": "(§1)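 Mouse tail bleeding assay after 2.5 mg/kg iv (n = 8) against vehicle, 0.01% DMSO (n = 8). Tail bleeding time recorded; blood loss quantified as absorbance of haemoglobin at 575 nm.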"}, "[2]": {"assay": "Distribution constant, logD of compound at pH 7.4", "format": "physicochemical", "details": "buffer"}, "[3]": {"assay": "Effect on platelet tethering in human washed platelets at 0.1 to 5 uM", "format": "ADME, cell-based"}, "[4]": {"assay": "Drug excretion in iv dosed rat urine by LC-MS analysis", "format": "ADME, organism-based", "details": "read-out: Drug excretion"}, "[5]": {"assay": "Clearance in rat by LC-MS analysis relative to hepatic blood flow", "format": "ADME, Liver", "details": "in vivo"}, "[6]": {"assay": "Plasma clearance in Sprague-Dawley rat at 3 mg/kg, iv by LC-MS analysis", "format": "ADME, organism-based", "outline": "(§2)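 Sprague Dawley rats, n=2 per route. Single dose: 3 mg/kg intravenous or 20 mg/kg oral. Plasma concentration followed over time. Half-life, volume of distribution, clearance, Tmax and oral bioavailability derived from the plasma concentration-time profiles.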"}, "[7]": {"assay": "Antiplatelet activity against human washed platelets assessed as shear-induced stationary platelet adhesion to vWF matrix at 1 to 5 uM preincubated for 5 mins followed by blood perfusion after 4 mins relative to control", "format": "functional", "outline": "(§3)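 Human whole blood, anticoagulated, perfused over a vWf matrix at 1800 s^-1 for 4 min; stationary platelet adhesion scored. Vehicle DMSO 0.25% taken as 100%. Drug tested up to 5 µM. t test against 0.1 µM drug.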"}, "[8]": {"assay": "Aqueous solubility of compound at pH 2 by turbidimetric solubility assay", "format": "physicochemical", "details": "buffer"}, "[9]": {"target": "T1, Phosphatidylinositol 4,5-bisphosphate 3-kinase catalytic subunit beta isoform (Homo sapiens, UniProt P42338)", "T1 sequence (P42338 whole entry, looked up, canonical isoform)": "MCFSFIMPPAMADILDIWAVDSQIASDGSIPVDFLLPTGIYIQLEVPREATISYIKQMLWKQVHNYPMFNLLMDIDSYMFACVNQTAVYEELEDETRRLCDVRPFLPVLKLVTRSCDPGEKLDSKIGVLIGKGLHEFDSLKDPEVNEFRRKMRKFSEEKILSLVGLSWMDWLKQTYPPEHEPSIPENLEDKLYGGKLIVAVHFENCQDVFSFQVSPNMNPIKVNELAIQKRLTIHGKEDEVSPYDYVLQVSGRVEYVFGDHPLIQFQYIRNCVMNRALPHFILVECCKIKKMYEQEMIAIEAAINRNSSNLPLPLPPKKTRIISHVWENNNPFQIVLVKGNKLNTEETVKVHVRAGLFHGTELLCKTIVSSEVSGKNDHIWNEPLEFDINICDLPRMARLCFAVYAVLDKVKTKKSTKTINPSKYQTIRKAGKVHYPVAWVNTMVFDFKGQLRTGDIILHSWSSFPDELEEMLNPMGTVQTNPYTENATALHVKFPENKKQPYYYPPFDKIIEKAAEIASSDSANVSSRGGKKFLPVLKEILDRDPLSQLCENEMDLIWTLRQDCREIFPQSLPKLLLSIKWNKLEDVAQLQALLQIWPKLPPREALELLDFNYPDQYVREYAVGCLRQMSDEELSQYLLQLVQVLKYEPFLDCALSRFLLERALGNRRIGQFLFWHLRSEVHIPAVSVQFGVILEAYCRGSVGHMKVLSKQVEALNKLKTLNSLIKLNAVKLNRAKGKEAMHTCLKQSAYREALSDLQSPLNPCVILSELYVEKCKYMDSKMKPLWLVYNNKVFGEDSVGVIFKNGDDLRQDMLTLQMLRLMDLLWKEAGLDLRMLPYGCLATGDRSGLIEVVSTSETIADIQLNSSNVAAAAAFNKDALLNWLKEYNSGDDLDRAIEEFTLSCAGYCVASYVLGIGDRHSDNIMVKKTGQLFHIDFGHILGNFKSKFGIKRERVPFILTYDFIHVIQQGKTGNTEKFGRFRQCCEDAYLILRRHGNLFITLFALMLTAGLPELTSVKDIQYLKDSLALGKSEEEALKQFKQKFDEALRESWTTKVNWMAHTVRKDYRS", "assay": "Inhibition of PI3Kbeta in human washed platelets assessed as suppression of ADP-induced platelet aggregation at 0.5 uM preincubated for 5 mins followed by 25 uM ADP stimulation after 10 mins by light transmission aggregometric analysis", "outline": "(§4)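 Washed human platelets in an aggregometer. Inhibitor at 0.5 µM. Aggregation induced by 5, 10 or 25 µM ADP; percent inhibition read.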"}, "[10]": {"target": "T1, Phosphatidylinositol 4,5-bisphosphate 3-kinase catalytic subunit beta isoform", "assay": "Inhibition of PI3Kbeta in human washed platelets assessed as suppression of ADP-induced integrin alpha2bbeta3 activation preincubated for 5 mins followed by ADP stimulation after 10 mins by OG-FNG-based FACS analysis", "outline": "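Washed human platelets stimulated with ADP (5 µM). Integrin αIIbβ3 activation read as Oregon-Green fibrinogen binding by flow cytometry. DMSO 0.25% control set as 100%. n = 3, mean ± SEM. t test against 0.001 µM drug.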"}, "albumin": {"target": "albumin (Homo sapiens, UniProt P02768)", "sequence (P02768 whole entry)": "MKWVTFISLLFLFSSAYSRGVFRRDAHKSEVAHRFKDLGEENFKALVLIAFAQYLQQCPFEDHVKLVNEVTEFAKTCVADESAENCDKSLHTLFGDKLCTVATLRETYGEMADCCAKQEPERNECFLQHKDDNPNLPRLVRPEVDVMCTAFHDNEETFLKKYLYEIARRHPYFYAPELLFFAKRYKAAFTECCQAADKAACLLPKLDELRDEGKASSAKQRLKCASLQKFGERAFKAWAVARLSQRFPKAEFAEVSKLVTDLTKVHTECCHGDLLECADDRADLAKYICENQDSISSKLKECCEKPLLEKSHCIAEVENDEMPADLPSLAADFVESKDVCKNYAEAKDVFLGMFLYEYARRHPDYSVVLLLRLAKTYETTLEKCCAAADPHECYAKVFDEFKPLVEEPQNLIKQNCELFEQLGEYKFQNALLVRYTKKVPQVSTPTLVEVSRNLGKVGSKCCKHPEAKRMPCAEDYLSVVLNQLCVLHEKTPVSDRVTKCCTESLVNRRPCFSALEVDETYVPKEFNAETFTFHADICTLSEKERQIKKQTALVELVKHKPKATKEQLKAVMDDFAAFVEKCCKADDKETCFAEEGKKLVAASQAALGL", "assay": "Protein binding to human serum albumin by HPLC analysis", "format": "ADME", "details": "read-out: PB (converted)"}, "[11]": {"assay": "Tmax in Sprague-Dawley rat at 20 mg/kg, po via gavage by LC-MS analysis", "format": "ADME, organism-based", "details": "in vivo", "outline": "as §2"}, "[12]": {"assay": "Apparent half life in Sprague-Dawley rat at 3 mg/kg, iv by LC-MS analysis", "format": "ADME, organism-based", "details": "in vivo, read-out: t1/2(app)", "outline": "as §2"}, "[13]": {"assay": "Intrinsic clearance in human liver microsomes at 1 uM after 60 mins in presence of NADPH by UPLC-MS analysis", "format": "ADME", "details": "read-out: CLH"}, "[14]": {"assay": "Effect on platelet translocation in human washed platelets at 0.1 to 5 uM", "format": "ADME, cell-based"}, "[15]": {"assay": "Stability in Sprague-Dawley rat plasma at […] after 4 hrs by UPLC-MS analysis", "format": "ADME, cell-free"}, "Mus musculus [16]": {"test_system": "Mus musculus", "assay": "Antithrombosis activity in C57BL/6 mouse model of electrolytic injury induced occlusive thrombus formation assessed as prevention of arterial thrombi formation by measuring effect on rate of carotid artery blood flow at 2.5 mg/kg, iv administered through bolus prior to electrolytic injury", "format": "functional, organism-based", "outline": "(§5)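 Electrolytic injury to the mouse carotid artery; 2.5 mg/kg given iv in saline (n = 8) against saline control (n = 8). Carotid blood flow (ml/min per 100 g body weight) monitored after injury, and flow volume taken as area under the curve over the 60-min period; mean ± S.E.M.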"}, "Platelet": {"test_system": "Platelet", "assay": "Antiplatelet activity against human washed platelets assessed as reduction in shear-induced stationary platelet adhesion to vWF matrix preincubated for 5 mins followed by blood perfusion after 4 mins", "format": "functional, cell-based", "outline": "as §3"}, "[17]": {"assay": "Volume of distribution at steady state in Sprague-Dawley rat at 3 mg/kg, iv by LC-MS analysis", "format": "ADME, organism-based", "details": "in vivo, read-out: Vdss", "outline": "as §2"}, "[18]": {"target": "T1, Phosphatidylinositol 4,5-bisphosphate 3-kinase catalytic subunit beta isoform", "assay": "Inhibition of PI3Kbeta in human washed platelets assessed as suppression of ADP-induced platelet aggregation preincubated for 5 mins followed by ADP stimulation after 10 mins by light transmission aggregometric analysis", "outline": "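Washed human platelets in a conventional aggregometer. Aggregation induced by ADP; IC50 taken from the dose-response curve.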"}, "[19]": {"assay": "Intrinsic clearance in rat liver microsomes at 1 uM after 60 mins in presence of NADPH by UPLC-MS analysis", "format": "ADME", "details": "read-out: CLH"}, "[20]": {"target": "T2, Proteinase-activated receptor 1 (Homo sapiens) (UniProt P25116)", "T2 sequence (whole entry)": "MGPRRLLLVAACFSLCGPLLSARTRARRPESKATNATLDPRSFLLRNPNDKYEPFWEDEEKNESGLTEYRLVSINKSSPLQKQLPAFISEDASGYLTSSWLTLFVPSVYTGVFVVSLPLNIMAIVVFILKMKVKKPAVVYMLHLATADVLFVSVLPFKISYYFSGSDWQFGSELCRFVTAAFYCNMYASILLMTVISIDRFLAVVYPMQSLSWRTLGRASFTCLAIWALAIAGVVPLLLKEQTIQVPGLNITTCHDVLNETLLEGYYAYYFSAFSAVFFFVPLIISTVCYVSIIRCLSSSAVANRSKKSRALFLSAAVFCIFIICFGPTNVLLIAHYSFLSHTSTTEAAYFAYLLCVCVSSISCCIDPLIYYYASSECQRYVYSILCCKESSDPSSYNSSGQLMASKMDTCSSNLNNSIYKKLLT", "assay": "Inhibition of PAR1 in human washed platelets assessed as suppression of TRAP-induced integrin alpha2bbeta3 activation preincubated for 5 mins followed by TRAP stimulation after 10 mins by OG-FNG-based FACS analysis", "outline": "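Washed human platelets stimulated with TRAP at 0.5–1 µM, chosen by donor response. αIIbβ3 activation read as Oregon-Green fibrinogen binding by flow cytometry. DMSO 0.25% control set as 100%. n = 4-7, mean ± SEM.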"}, "Rattus norvegicus": {"test_system": "Rattus norvegicus", "assay": "Toxicity in Sprague-Dawley rat at 20 mg/kg, po administered via gavage or 3 mg/kg, iv", "format": "organism-based", "details": "in vivo"}, "Mus musculus [21]": {"test_system": "Mus musculus", "assay": "Toxicity in C57BL/6 mouse model of electrolytic injury induced occlusive thrombus formation assessed as excessive blood loss at 2.5 mg/kg, iv bolus administration", "format": "organism-based", "details": "in vivo", "outline": "as §1"}, "[22]": {"target": "T1, Phosphatidylinositol 4,5-bisphosphate 3-kinase catalytic subunit beta isoform", "assay": "Inhibition of PI3Kbeta in human washed platelets assessed as suppression of ADP-induced platelet aggregation at 0.5 uM preincubated for 5 mins followed by 5 to 10 uM ADP stimulation after 10 mins by light transmission aggregometric analysis", "outline": "as §4"}, "[23]": {"assay": "Apparent oral bioavailability in Sprague-Dawley rat at 20 mg/kg administered via gavage by LC-MS analysis", "format": "ADME, organism-based", "details": "in vivo, read-out: Fapp", "outline": "as §2"}, "[24]": {"assay": "Distribution constant, logD of compound at pH 3", "format": "physicochemical", "details": "buffer"}, "Mus musculus [25]": {"test_system": "Mus musculus", "assay": "Antithrombosis activity in C57BL/6 mouse model of electrolytic injury induced occlusive thrombus formation assessed as prevention of arterial thrombi formation by measuring effect on carotid artery blood flow volume at 2.5 mg/kg, iv administered through bolus prior to electrolytic injury measured after 60 mins", "format": "functional, organism-based", "outline": "as §5"}, "[26]": {"assay": "Aqueous solubility of compound at pH 6.5 by turbidimetric solubility assay", "format": "physicochemical", "details": "buffer"}, "[27]": {"assay": "Aqueous solubility of compound in saline", "format": "physicochemical", "details": "buffer"}, "[28]": {"target": "T1, Phosphatidylinositol 4,5-bisphosphate 3-kinase catalytic subunit beta isoform", "assay": "Inhibition of PI3Kbeta in human platelet-rich plasma assessed as suppression of ADP-induced platelet aggregation preincubated for 5 mins followed by ADP stimulation after 10 mins by light transmission aggregometric analysis", "outline": "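Human platelet-rich plasma stimulated with ADP; aggregation measured over a concentration range of inhibitor, and IC50 taken from the dose-response curve.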"}, "[29]": {"assay": "Blood clearance in rat by LC-MS analysis", "format": "ADME, tissue-based", "details": "whole blood"}}, "note": "Active and inactive are the calls of the source. No cut-off for these calls is given here.", "data": [{"molecule": "N[C@@H](Cc1ccccc1)C(=O)N1CCN(c2nc(N3CCOCC3)nc(-n3c(C(F)F)nc4ccccc43)n2)CC1", "values": [{"measurement": "Activity", "setting": "Mus musculus [1]", "value": "Non-Toxic"}, {"measurement": "logD", "setting": "[2]", "value": 3.7}, {"measurement": "Activity", "setting": "[3]", "value": "Non-Toxic"}, {"measurement": "dose excreted", "setting": "[4]", "value": "< 0.1", "unit": "%"}, {"measurement": "CL", "setting": "[5]", "value": 60, "unit": "%"}, {"measurement": "clearance", "setting": "[6]", "value": 67, "unit": "mL/min/kg"}, {"measurement": "inhibition (INH)", "setting": "[7]", "value": "<=60%"}, {"measurement": "solubility kinetic", "setting": "[8]", "value": "> 100", "unit": "µg/mL"}, {"measurement": "inhibition", "setting": "[9]", "value": 15, "unit": "%"}, {"measurement": "inhibition", "setting": "[10]", "value": "Dose-dependent effect"}, {"measurement": "fraction unbound", "setting": "albumin", "value": 0.03}, {"measurement": "Tmax", "setting": "[11]", "value": "1 to 4", "unit": "h"}, {"measurement": "half-life", "setting": "[12]", "value": "2.8 to 3", "unit": "h"}, {"measurement": "microsomal CLint at 1 µM", "setting": "[13]", "value": 22, "unit": "µL/min/mg"}, {"measurement": "Activity", "setting": "[14]", "value": "Non-Toxic"}, {"measurement": "Stability", "setting": "[15]", "value": "Stable"}, {"measurement": "Activity", "setting": "Mus musculus [16]", "value": "Active"}, {"measurement": "inhibition", "setting": "Platelet", "value": "Dose-dependent effect"}, {"measurement": "Vd", "setting": "[17]", "value": 8.6, "unit": "L/kg"}, {"measurement": "inhibition", "setting": "[18]", "value": "Dose-dependent effect"}, {"measurement": "microsomal CLint at 1 µM", "setting": "[19]", "value": 43, "unit": "µL/min/mg"}, {"measurement": "inhibition", "setting": "[20]", "value": "Dose-dependent effect"}, {"measurement": "Activity", "setting": "Rattus norvegicus", "value": "Non-Toxic"}, {"measurement": "Activity", "setting": "Mus musculus [21]", "value": "Non-Toxic"}, {"measurement": "inhibition", "setting": "[22]", "value": "Active"}, {"measurement": "bioavailability", "setting": "[23]", "value": 26, "unit": "%"}, {"measurement": "logD", "setting": "[24]", "value": 3}, {"measurement": "Activity", "setting": "Mus musculus [25]", "value": "Active"}, {"measurement": "solubility kinetic", "setting": "[26]", "value": "6.3 to 12.5", "unit": "µg/mL"}, {"measurement": "solubility", "setting": "[27]", "value": "Soluble"}, {"measurement": "inhibition", "setting": "[28]", "value": "Dose-dependent effect"}, {"measurement": "clearance", "setting": "[29]", "value": 39, "unit": "mL/min/kg"}]}]}
